Laboratory results taken from publication PMC3099401 (Journal of agricultural and food chemistry, 2011).
Blank lines part the entries; values can stand above or below the compound they belong to.

Assays:
[1] = system: neuroblastoma cells; experiment: In vitro cell viability; type: cell-based; conditions: 4 days, normalized to DMSO controls; for effect on viability: 100 and 200 μM
[2] = system: neuroblastoma cells; experiment: Cellular uptake by live-cell multiphoton microscopy; type: cell-based; conditions: 37°C
Outline: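 Live neuroblastoma cells in HBSS kept at 37°C on a stage incubator. Two-photon imaging used 765 nm Ti:Sapphire excitation, a 20× objective and a GaAsP photon-counting detector, with 1024×1024 images at identical laser power. Imaging ran from 90 s (the earliest possible) and at 5 min after adding 100 μM test compound, then again 5 min after an HBSS wash and after re-addition.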

[3] = system: SK-N-AS neuroblastoma cells; experiment: Calcium imaging with fura-2, SK-N-AS; type: cell-based; conditions: 100 μM
[4] = system: NGP neuroblastoma cells; experiment: Calcium imaging with fura-2, NGP; type: cell-based; conditions: 100 μM
[5] = system: SK-N-AS neuroblastoma cells; experiment: In vivo efficacy, SK-N-AS xenograft mouse model; set-up: species or system athymic nu/nu mice

Structure (SMILES): O=C(O)[C@H]1O[C@@H](Oc2cc(O)cc(/C=C/c3ccc(O)cc3)c2)[C@H](O)[C@@H](O)[C@@H]1O [3-Glu-Res, 3-O-glucuronidated Res]
effect on viability [1]: no effect on viability

Structure (SMILES): O=C(O)[C@H]1O[C@@H](Oc2ccc(/C=C/c3cc(O)cc(O)c3)cc2)[C@H](O)[C@@H](O)[C@@H]1O [4′-Glu-Res, 4′-O-glucuronidated Res]
effect on viability [1]: no effect on viability

time after addition until cells become brightly fluorescent ([2]; earliest time point that can be taken): ≤ 90 s
Structure (SMILES): Oc1ccc(/C=C/c2cc(O)cc(O)c2)cc1 [Res, resveratrol]
reduction of the number of viable cells ([1]; 100 μM): ~85% | cellular uptake (cellular fluorescence, excited at 765 nm) ([2]; 100 μM, HBSS): enters and then permeates throughout the cell | change in [Ca^2+]i (fura-2 fluorescence) [3]: rise in [Ca^2+]i | change in [Ca^2+]i (fura-2 fluorescence) [4]: rise in [Ca^2+]i | tumor regression ([5]; direct injection into the tumor, 250mg/kg, block copolymer formulation): regression of the tumor was then observed | tumor inhibition compared to vehicle-treated controls ([5]; peri-tumor, 5 injections of 200 μL R-P104 (approx. 5.0 mg Res each) over two weeks): about 88%

Structure (SMILES): O=S(=O)(O)Oc1cc(O)cc(/C=C/c2ccc(O)cc2)c1 [monosulf-Res, Res 3-O-sulfate]
effect on viability [1]: no effect on viability
